Test results reported in article PMC11522000 (Nature Microbiology, 2024).
Converted amounts (≈) assume the structure as drawn.

What was measured:
[1] = High-throughput equilibrium solubility; type: physicochemical; settings: thermodynamic from solid
Outline: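 Equilibrium solubility was measured by a miniaturized shake-flask method with HPLC quantification.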

[2] = Plasma stability; type: in vitro ADME; settings: mouse
Outline: (§1)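 Test compound was added to plasma and incubated at 37 °C in a shaking water bath, with samples taken at sequential timepoints. Samples were quenched with ice-cold acetonitrile and analysed by LC-MS/MS, and half-life was calculated from the depletion rate.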

[3] = Plasma stability; type: in vitro ADME; settings: human
Outline: as §1

[4] = test system: P-glycoprotein (MDR1); experiment: MDCK MDR1 permeability and efflux; type: in vitro ADME; settings: dog
[5] = Hepatocytes metabolic stability; type: in vitro ADME; settings: mouse; for half-life: hepatocytes
Outline: (§2)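 Test compound was incubated with liver microsomes or hepatocytes of each species, and parent depletion was quantified by LC-MS/MS. From this, in vitro half-life and intrinsic clearance were derived, along with predicted metabolic clearance and hepatic extraction ratio.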

[6] = target: T1, CpPI(4)K (Cryptosporidium parvum, UniProt Q5CVD3); experiment: PI; type: biochemical, C. parvum
T1 sequence (Q5CVD3 1-1114): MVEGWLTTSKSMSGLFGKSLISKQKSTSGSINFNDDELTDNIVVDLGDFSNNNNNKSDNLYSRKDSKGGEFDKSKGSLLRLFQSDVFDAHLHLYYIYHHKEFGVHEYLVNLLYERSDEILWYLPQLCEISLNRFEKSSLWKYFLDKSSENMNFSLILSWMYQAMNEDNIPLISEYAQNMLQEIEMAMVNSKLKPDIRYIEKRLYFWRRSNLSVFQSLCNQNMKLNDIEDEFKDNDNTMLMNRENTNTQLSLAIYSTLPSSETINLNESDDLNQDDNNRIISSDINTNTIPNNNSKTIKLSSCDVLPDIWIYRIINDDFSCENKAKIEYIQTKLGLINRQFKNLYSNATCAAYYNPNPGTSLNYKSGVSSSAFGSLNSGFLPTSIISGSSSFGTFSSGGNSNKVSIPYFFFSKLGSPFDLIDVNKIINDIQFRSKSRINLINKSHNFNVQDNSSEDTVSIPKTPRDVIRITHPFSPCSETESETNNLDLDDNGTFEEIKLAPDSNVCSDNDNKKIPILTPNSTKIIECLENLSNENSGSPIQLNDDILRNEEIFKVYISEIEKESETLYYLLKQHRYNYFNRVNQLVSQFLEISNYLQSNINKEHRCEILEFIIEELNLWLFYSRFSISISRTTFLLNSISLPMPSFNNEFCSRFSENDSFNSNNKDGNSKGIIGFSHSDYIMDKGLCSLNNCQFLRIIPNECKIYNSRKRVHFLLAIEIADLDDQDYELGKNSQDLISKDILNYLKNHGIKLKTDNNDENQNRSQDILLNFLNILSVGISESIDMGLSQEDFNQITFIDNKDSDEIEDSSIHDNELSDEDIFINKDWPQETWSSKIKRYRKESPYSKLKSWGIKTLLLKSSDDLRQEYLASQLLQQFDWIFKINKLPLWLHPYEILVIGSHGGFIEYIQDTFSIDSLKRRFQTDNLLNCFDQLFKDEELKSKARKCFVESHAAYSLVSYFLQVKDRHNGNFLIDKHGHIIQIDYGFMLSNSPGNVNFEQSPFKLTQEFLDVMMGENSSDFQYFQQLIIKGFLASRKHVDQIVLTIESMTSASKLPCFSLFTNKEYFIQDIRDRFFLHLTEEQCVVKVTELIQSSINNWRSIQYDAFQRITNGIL
Outline: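 Enzyme was pre-incubated with compound for 5 min at room temperature. The reaction was started with substrate mix at twice final strength (PI, ATP, Tris-HCl pH 7.5, DTT, 0.05% Triton X-100, MnCl2) and run 50 min at room temperature. ADP was measured by ADP-Glo luminescence. IC50s came from in-plate duplicate 10-point 3-fold dilutions, with DMSO and reference-inhibitor controls. The C. parvum enzymes (wild type and mutants) were full-length proteins expressed from baculovirus in Sf21 cells.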

[7] = target: HsPI(4)K (Homo sapiens, UniProt Q9UBF8); experiment: PI; type: biochemical; settings: HsPI(4)K IC50, 3 μM ATP
Sequence of HsPI(4)K (Q9UBF8 523-816 limits assumed): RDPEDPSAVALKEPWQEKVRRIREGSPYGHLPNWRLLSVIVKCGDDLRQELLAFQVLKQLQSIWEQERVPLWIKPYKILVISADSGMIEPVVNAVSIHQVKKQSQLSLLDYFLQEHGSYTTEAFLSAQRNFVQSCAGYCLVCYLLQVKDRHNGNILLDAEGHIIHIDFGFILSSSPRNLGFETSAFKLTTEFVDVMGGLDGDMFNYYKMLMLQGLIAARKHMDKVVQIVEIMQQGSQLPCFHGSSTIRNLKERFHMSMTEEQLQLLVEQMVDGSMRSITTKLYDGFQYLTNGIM

[8] = Cytotoxicity assay; type: cell-based, human; settings: human, HepG2 cells (ATCC CRL-10741), HepG2 CC50, 96 h
[9] = test system: C. parvum; experiment: Mouse efficacy study; type: in vivo, C57BL/6 IFN-γ-knockout mice; settings: oral 10 mg kg^−1, 5 days; nitazoxanide 100 mg kg^−1
[10] = Stability in intestinal S9 fraction; type: in vitro ADME; settings: mouse
Outline: (§3)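 Test compound added to intestinal S9 fraction of each species to start the reaction. Incubated in a shaking water bath at 37 °C, with samples taken at sequential timepoints. Samples quenched with ice-cold acetonitrile and analysed by LC-MS/MS. Half-life calculated from the rate of parent compound depletion.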

[11] = Stability in intestinal S9 fraction; type: in vitro ADME; settings: human
Outline: as §3

[12] = Systemic exposure in the mouse efficacy studies; type: in vivo; settings: mouse efficacy study, 10 mg kg^−1 oral
[13] = In vivo pharmacokinetic analysis; design: species or system mouse; settings: male, C57BL/6, mouse, plasma
Outline: (§4)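 Animals were male C57BL/6 mice (8–10 weeks), Wistar rats (8–10 weeks) and beagle dogs (12–14 weeks). Each received oral and i.v. doses, with plasma sampling for PK parameters.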

[14] = In vivo pharmacokinetic analysis; settings: male, Beagle, dog, plasma
Outline: as §4

[15] = 2 weeks GLP rat toxicology study with toxicokinetics; type: in vivo; settings: both, Wistar, plasma, po, 1000 mg/kg/day, EDI048 1000 mg/kg/day; for AUC(0-t): AUC0-8, rat
Outline: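 Male and female Wistar rats were about 7–8 weeks old at receipt and 9–10 weeks old at the start of dosing. They were dosed for 2 weeks at 50, 250 and 1000 mg/kg/day, with toxicokinetic plasma sampling.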

[16] = 2 weeks GLP dog toxicology study with toxicokinetics; type: in vivo; settings: both, beagle, dog, plasma, po, 1000 mg/kg/day, EDI048 1000 mg/kg/day; for AUC(0-t): AUC0-8, dog
[17] = Hepatocytes metabolic stability; type: in vitro ADME; settings: human
Outline: as §2

solubility ([1]; FaSSIF) | solubility ([1]; pH 6.8, aqueous buffer) | half-life [2] | half-life [3] | Papp A→B ([4]; MDCK-MDR1) | Papp B→A ([4]; MDCK-MDR1) | efflux ratio ([4]; MDCK-MDR1) | Hepatocytes ER [5] | half-life [5] | IC50 ([6]; CpPI(4)K IC50, 3 μM ATP) | IC50 ([6]; CpPI(4)K IC50, running text) | IC50 [7] | half-life [10] | half-life [11] | Structure (SMILES) | CC50 at 96 h [8] | efficacy in the mouse model [9] | AUC(0-t) ([15]; day 14) | Cmax ([15]; day 14) | Tmax ([15]; day 1) | Tmax ([15]; day 14) | other results
86 µM (≈ 42.2 µg/mL) | 31 µM (≈ 15.2 µg/mL) | 0.227 h | > 2 h | 7.89 ×10⁻⁶ cm/s | 7.4 ×10⁻⁶ cm/s | 0.94 | 74% | 0.223 h | 0.007 ± 0.002 µM | 0.002 to 0.007 µM | 1.14 ± 0.296 µM | 2 h | 2 h | CCOC(=O)CN(C(=O)c1ccn2ncc(-c3ccc(C(=O)NC)cc3)c2c1)c1ccc(Cl)cc1 [Compound 1, ethyl N-(4-chlorophenyl)-N-(3-(4-(methylcarbamoyl)phenyl)pyrazolo[1,5-a]pyridine-5-carbonyl)glycinate] | 14.7 µM | highly efficacious |  |  |  |  | 
1000 µM (≈ 463 µg/mL) | 708 µM (≈ 328 µg/mL) | > 2 h | > 2 h | 0.89 ×10⁻⁶ cm/s | 1.65 ×10⁻⁶ cm/s | 1.85 | 52% | 0.597 h | 0.002 µM | 0.002 to 0.007 µM | 0.135 ± 0.033 µM | > 4 h |  | CNC(=O)c1ccc(-c2cnn3ccc(C(=O)N(CC(=O)O)c4ccc(Cl)cc4)cc23)cc1 [Compound 2, N-(4-chlorophenyl)-N-(3-(4-(methylcarbamoyl)phenyl)pyrazolo[1,5-a]pyridine-5-carbonyl)glycine] | > 100 µM | not efficacious in vivo |  |  |  |  | 
355 µM (≈ 200 µg/mL) | 11 µM (≈ 6.18 µg/mL) |  |  |  |  |  | 93% | < 0.0467 h | 0.005 µM |  | 1.03 ± 0.485 µM | 0.153 h | 0.75 h | CNC(=O)c1ccc(-c2cnn3ccc(C(=O)N(CCC(=O)OCC(=O)N(C)C)c4ccc(Cl)cc4)cc23)cc1 [Compound 3, 2-(dimethylamino)-2-oxoethyl 3-(N-(4-chlorophenyl)-3-(4-(methylcarbamoyl)phenyl)pyrazolo[1,5-a]pyridine-5-carboxamido)propanoate] | 38.2 µM | inactive in vitro and in vivo |  |  |  |  | AUC (time 0 to last timepoint) [12]: <LLOQ^f; Cmax [12]: <LLOQ^f
147 µM (≈ 68 µg/mL) | 110 µM (≈ 50.9 µg/mL) | > 2 h | > 2 h | 2.55 ×10⁻⁶ cm/s | 15.7 ×10⁻⁶ cm/s | 6.15 | 91% | 0.0667 h | 0.005 ± 0.002 µM |  | 0.203 ± 0.047 µM | 1 h | 1.77 h | COC(=O)c1cc(Cl)ccc1N(C)C(=O)c1ccn2ncc(-c3ccc(C(N)=O)cc3)c2c1 [Compound 5, methyl 2-(3-(4-carbamoylphenyl)-N-methylpyrazolo[1,5-a]pyridine-5-carboxamido)-5-chlorobenzoate] | > 100 µM |  |  |  |  |  | 

Structure (SMILES) | solubility ([1]; FaSSIF) | solubility ([1]; pH 6.8, aqueous buffer) | half-life [2] | half-life [3] | Papp A→B ([4]; MDCK-MDR1) | Papp B→A ([4]; MDCK-MDR1) | efflux ratio ([4]; MDCK-MDR1) | Hepatocytes ER [5] | half-life [5] | IC50 ([6]; CpPI(4)K IC50, 3 μM ATP) | IC50 ([6]; CpPI(4)K IC50, running text) | IC50 [7] | half-life [10] | half-life [11] | CC50 at 96 h [8] | efficacy in the mouse model [9] | AUC(0-t) ([15]; day 14) | Cmax ([15]; day 14) | Tmax ([15]; day 1) | Tmax ([15]; day 14) | other results
CNC(=O)c1ccc(-c2cnn3ccc(C(=O)N(C)c4ccc(Cl)c(C(=O)O)c4)cc23)cc1 [Compound 6, 2-chloro-5-(N-methyl-3-(4-(methylcarbamoyl)phenyl)pyrazolo[1,5-a]pyridine-5-carboxamido)benzoic acid] |  |  |  |  | 0.56 ×10⁻⁶ cm/s |  | 1.86 | 18% | > 2.92 h | 0.031 ± 0.024 µM |  | 0.484 ± 0.119 µM | > 4 h |  | > 100 µM |  | 1430 ng·h/mL | 242 ng/mL | 1 h | 3 h | AUC ([13]; iv, 1 mg/kg): 1.19 µM·h; AUC ([13]; po, 10 mg/kg): 0.092 µM·h; Cmax ([13]; po, 10 mg/kg): 33.4 nM; solubility ([1]; pH 6.8, aqueous buffer, Solubility pH 6.8, pH 6.8): > 1000 µM; AUC ([14]; iv, 0.1 mg/kg): 0.0319 µM·h; AUC ([14]; po, 0.3 mg/kg): 0.0047 µM·h; Cmax ([14]; po, 0.3 mg/kg): 2 nM; Papp B→A ([4]; MDCK-MDR1, Permeability B–A, MDCK MDR1, basolateral to apical): 1.04 ×10⁻⁶ cm/s; AUC(0-t) ([15]; day 1): 886 ng·h/mL; AUC(0-t) ([16]; day 1): 205 ng·h/mL; AUC(0-t) ([16]; day 14): 301 ng·h/mL; Cmax ([16]; day 14): 72.8 ng/mL; Tmax ([16]; day 1): 1.2 h; Tmax ([16]; day 14): 1.15 h; Hepatocytes ER [17]: 33%; half-life ([17]; hepatocytes): > 2.92 h
COC(=O)c1cc(N(C)C(=O)c2ccn3ncc(-c4ccc(C(=O)O)cc4)c3c2)ccc1Cl [Compound 7, 4-(5-((4-chloro-3-(methoxycarbonyl)phenyl)(methyl)carbamoyl)pyrazolo[1,5-a]pyridin-3-yl)benzoic acid] |  |  |  |  |  |  |  |  |  | 0.076 µM |  | 11.3 µM |  |  | > 100 µM |  | 0.221 ng·h/mL | 0.046 ng/mL | 3 h | 1 h | AUC(0-t) ([16]; day 1): 642 ng·h/mL; AUC(0-t) ([16]; day 14): 1180 ng·h/mL; Cmax ([16]; day 14): 224 ng/mL; Tmax ([16]; day 1): 1.6 h; Tmax ([16]; day 14): 2.2 h
